One block for each compound: values may come before it. Active and inactive are the calls of the source. The rule behind the calls is not given here.
What was measured:
Rattus norvegicus [1] = experiment: Antisecretory activity in 5-hrs pyloric ligated rat assessed as pH of gastric contents at 100 mg/kg, po administered 2 hrs prior to pyloric ligation measured after 1 hr (reference value: 1.1 no-unit); type: functional, Stomach
Canis familiaris [2] = experiment: Antisecretory activity in histamine-stimulated dog assessed as inhibition of total acid output at 3.1 mg/kg, po administered 18 and 2 hrs prior to histamine challenge (reference value: 0%); type: functional; conditions: Canis lupus familiaris
Rattus norvegicus [3] = experiment: Antisecretory activity in 5-hrs pyloric ligated rat assessed as pH of gastric contents at 100 mg/kg, po administered 2 hrs prior to pyloric ligation measured after 1 hr (reference value: 1.07 to 1.1 no-unit); type: functional, Stomach
Rattus norvegicus [4] = experiment: Antisecretory activity in 5-hrs pyloric ligated rat assessed as pH of gastric contents at 12.5 mg/kg, po administered 2 hrs prior to pyloric ligation measured after 1 hr (reference value: 1.07 +/- 0.01 no-unit); type: functional, Stomach
Summary of the method: (§1)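 Rats given a single po dose (12.5–100 mg/kg) 2 h before a 5-h pyloric ligation. Gastric secretion was assayed for pH, volume (mL/100 g) and total acid output ([…]), with % inhibition relative to controls. Groups had 5–15 rats, with 39 controls. Values are means ± SE from several experiments, and significance versus control was taken at p < 0.05 or 0.01.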

Rattus norvegicus [5] = experiment: Antisecretory activity in 5-hrs pyloric ligated rat assessed as volume of gastric secretion at 50 mg/kg, po administered 2 hrs prior to pyloric ligation measured per 100 gm of tissue (reference value: 4.05 +/- 0.21 ml); type: functional, Stomach; summary of the method: as §1
Rattus norvegicus [6] = experiment: Antisecretory activity in 5-hrs pyloric ligated rat assessed as pH of gastric contents at 25 mg/kg, po administered 2 hrs prior to pyloric ligation measured after 1 hr (reference value: 1.07 +/- 0.01 no-unit); type: functional, Stomach; summary of the method: as §1
Canis familiaris [7] = experiment: Antisecretory activity in histamine-stimulated dog assessed as pH of gastric contents at 1.6 mg/kg, po administered 18 and 2 hrs prior to histamine challenge (reference value: 1 no-unit); type: functional, Canis lupus familiaris, Stomach
Canis familiaris [8] = experiment: Antisecretory activity in po dosed histamine-stimulated dog assessed as decrease in volume of gastric secretions administered 18 and 2 hrs prior to histamine challenge; type: functional, organism-based; conditions: Canis lupus familiaris; Stomach
Rattus norvegicus [9] = experiment: Antisecretory activity in po dosed 5-hrs pyloric ligated rat assessed as decrease in total acidity of gastric secretions administered 2 hrs prior to pyloric ligation; type: functional, organism-based; conditions: Stomach; summary of the method: as §1
Rattus norvegicus [10] = experiment: Antisecretory activity in 5-hrs pyloric ligated rat assessed as volume of gastric secretion at 25 mg/kg, po administered 2 hrs prior to pyloric ligation measured per 100 gm of tissue (reference value: 4.05 +/- 0.21 ml); type: functional, Stomach; summary of the method: as §1
Rattus norvegicus [11] = experiment: Antisecretory activity in 5-hrs pyloric ligated rat assessed as inhibition of total acid output at 25 mg/kg, po administered 2 hrs prior to pyloric ligation (reference value: 0%); type: functional; summary of the method: as §1
Canis familiaris [12] = experiment: Antisecretory activity in histamine-stimulated dog assessed as pH of gastric contents at 25 mg/kg, po administered 18 and 2 hrs prior to histamine challenge (reference value: 1 no-unit); type: functional, Canis lupus familiaris, Stomach
Rattus norvegicus [13] = experiment: Antisecretory activity in 5-hrs pyloric ligated rat assessed as inhibition of total acid output at 12.5 mg/kg, po administered 2 hrs prior to pyloric ligation (reference value: 0%); type: functional; summary of the method: as §1
Canis familiaris [14] = experiment: Antisecretory activity in histamine-stimulated dog assessed as volume of gastric secretion at 6.2 mg/kg, po administered 18 and 2 hrs prior to histamine challenge measured per 15 mins (reference value: 14.7 ml); type: functional, Canis lupus familiaris, Stomach
Canis familiaris [15] = experiment: Antisecretory activity in histamine-stimulated dog assessed as pH of gastric contents at 3.1 mg/kg, po administered 18 and 2 hrs prior to histamine challenge (reference value: 1 no-unit); type: functional, Canis lupus familiaris, Stomach
Rattus norvegicus [16] = experiment: Antisecretory activity in 5-hrs pyloric ligated rat assessed as inhibition of total acid output at 50 mg/kg, po administered 2 hrs prior to pyloric ligation (reference value: 0%); type: functional; summary of the method: as §1
Canis familiaris [17] = experiment: Antisecretory activity in histamine-stimulated dog assessed as inhibition of total acid output at 12.5 mg/kg, po administered 18 and 2 hrs prior to histamine challenge (reference value: 0%); type: functional; conditions: Canis lupus familiaris
Canis familiaris [18] = experiment: Antisecretory activity in histamine-stimulated dog assessed as pH of gastric contents at 12.5 mg/kg, po administered 18 and 2 hrs prior to histamine challenge (reference value: 1 no-unit); type: functional, Canis lupus familiaris, Stomach
Canis familiaris [19] = experiment: Antisecretory activity in histamine-stimulated dog assessed as volume of gastric secretion at 3.1 mg/kg, po administered 18 and 2 hrs prior to histamine challenge measured per 15 mins (reference value: 14.7 ml); type: functional, Canis lupus familiaris, Stomach
[20] = target: Histamine H2 receptor (Cavia porcellus) (UniProt P47747); experiment: Inhibition of histamine H2 receptor in guinea pig atria assessed as inhibition of histamine response
Chain of Histamine H2 receptor (Cavia porcellus) (P47747 whole entry): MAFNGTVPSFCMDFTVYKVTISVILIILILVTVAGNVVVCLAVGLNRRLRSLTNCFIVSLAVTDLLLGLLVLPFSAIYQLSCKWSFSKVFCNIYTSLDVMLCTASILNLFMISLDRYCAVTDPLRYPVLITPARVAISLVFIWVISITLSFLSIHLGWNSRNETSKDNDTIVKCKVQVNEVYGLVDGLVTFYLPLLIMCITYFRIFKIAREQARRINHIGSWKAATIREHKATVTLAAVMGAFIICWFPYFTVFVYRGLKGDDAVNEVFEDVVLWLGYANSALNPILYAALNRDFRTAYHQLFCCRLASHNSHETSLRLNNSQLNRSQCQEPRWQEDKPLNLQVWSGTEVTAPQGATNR

Heart = experiment: Anticholinergic activity in guinea pig auricle assessed as carbamylcholine-induced depression of heart rate after 5 mins; type: functional, tissue-based; conditions: Cavia porcellus
Summary of the method: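 Isolated guinea pig auricles in Krebs-Henseleit solution at 35 °C. Compound dissolved in Me2SO-H2O, added to the bath, and left on the tissue for 5 min. Read-out was the dose-related carbamylcholine-induced fall in spontaneous heart rate.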

Rattus norvegicus [21] = experiment: Antisecretory activity in po dosed 5-hrs pyloric ligated rat assessed as decrease in volume of gastric secretions administered 2 hrs prior to pyloric ligation; type: functional, organism-based; conditions: Stomach; summary of the method: as §1
Rattus norvegicus [22] = experiment: Antisecretory activity in 5-hrs pyloric ligated rat assessed as volume of gastric secretion at 100 mg/kg, po administered 2 hrs prior to pyloric ligation measured per 100 gm of tissue (reference value: 4.05 +/- 0.21 ml); type: functional, Stomach; summary of the method: as §1
Mus musculus = organism: Mus musculus; experiment: Anticholinergic activity in mouse assessed as induction of mydriasis; type: functional, organism-based
Rattus norvegicus [23] = experiment: Antisecretory activity in 5-hrs pyloric ligated rat assessed as pH of gastric contents at 50 mg/kg, po administered 2 hrs prior to pyloric ligation measured after 1 hr (reference value: 1.07 +/- 0.01 no-unit); type: functional, Stomach; summary of the method: as §1
Canis familiaris [24] = experiment: Antisecretory activity in histamine-stimulated dog assessed as volume of gastric secretion at 1.6 mg/kg, po administered 18 and 2 hrs prior to histamine challenge measured per 15 mins (reference value: 14.7 ml); type: functional, Canis lupus familiaris, Stomach
Canis familiaris [25] = experiment: Antisecretory activity in histamine-stimulated dog assessed as inhibition of total acid output at 25 mg/kg, po administered 18 and 2 hrs prior to histamine challenge (reference value: 0%); type: functional; conditions: Canis lupus familiaris
Canis familiaris [26] = experiment: Antisecretory activity in po dosed histamine-stimulated dog assessed as increase in pH of gastric secretions administered 18 and 2 hrs prior to histamine challenge; type: functional, organism-based; conditions: Canis lupus familiaris; Stomach
Canis familiaris [27] = experiment: Antisecretory activity in po dosed histamine-stimulated dog assessed as decrease in total acidity of gastric secretions administered 18 and 2 hrs prior to histamine challenge; type: functional, organism-based; conditions: Canis lupus familiaris; Stomach
Canis familiaris [28] = experiment: Antisecretory activity in histamine-stimulated dog assessed as inhibition of total acid output at 6.2 mg/kg, po administered 18 and 2 hrs prior to histamine challenge (reference value: 0%); type: functional; conditions: Canis lupus familiaris
Rattus norvegicus [29] = experiment: Antisecretory activity in 5-hrs pyloric ligated rat assessed as inhibition of total acid output at 100 mg/kg, po administered 2 hrs prior to pyloric ligation (reference value: 0%); type: functional; summary of the method: as §1
Trachea = experiment: Anticholinergic activity in guinea pig trachea assessed as carbamylcholine-induced constriction at 10 uM; type: functional, tissue-based; conditions: Cavia porcellus
Summary of the method: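 Guinea pig trachea set up in the same bath system as the auricle preparation. Compound in Me2SO-H2O was added to the bath at 10^-5 M. Read-out was the dose-related response to carbamylcholine.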

Rattus norvegicus [30] = experiment: Antisecretory activity in po dosed 5-hrs pyloric ligated rat assessed as increase in pH of gastric secretions administered 2 hrs prior to pyloric ligation measured after 1 hr; type: functional, organism-based; conditions: Stomach; summary of the method: as §1
Canis familiaris [31] = experiment: Antisecretory activity in histamine-stimulated dog assessed as volume of gastric secretion at 12.5 mg/kg, po administered 18 and 2 hrs prior to histamine challenge measured per 15 mins (reference value: 14.7 ml); type: functional, Canis lupus familiaris, Stomach
Canis familiaris [32] = experiment: Antisecretory activity in histamine-stimulated dog assessed as inhibition of total acid output at 1.6 mg/kg, po administered 18 and 2 hrs prior to histamine challenge (reference value: 0%); type: functional; conditions: Canis lupus familiaris
Canis familiaris [33] = experiment: Antisecretory activity in histamine-stimulated dog assessed as pH of gastric contents at 6.2 mg/kg, po administered 18 and 2 hrs prior to histamine challenge (reference value: 1 no-unit); type: functional, Canis lupus familiaris, Stomach
Canis familiaris [34] = experiment: Antisecretory activity in histamine-stimulated dog assessed as volume of gastric secretion at 25 mg/kg, po administered 18 and 2 hrs prior to histamine challenge measured per 15 mins (reference value: 14.7 ml); type: functional, Canis lupus familiaris, Stomach
Rattus norvegicus [35] = experiment: Antisecretory activity in 5-hrs pyloric ligated rat assessed as volume of gastric secretion at 12.5 mg/kg, po administered 2 hrs prior to pyloric ligation measured per 100 gm of tissue (reference value: 4.05 +/- 0.21 ml); type: functional, Stomach; summary of the method: as §1

SMILES: Cc1c2c(c(C)n1-c1ccc(F)cc1)C(C)(C(N)=O)CC2(C)C (stereo unspecified)
pH (Rattus norvegicus [1]): 1.4

SMILES: Cc1c2c(c(C)n1C1CCCC1)C(C)(C(N)=O)CC2(C)C (stereo unspecified)
pH (Rattus norvegicus [1]): 1.3

SMILES: Cc1ccccc1-n1c(C)c2c(c1C)C(C)(C(N)=O)CC2(C)C (stereo unspecified)
pH (Rattus norvegicus [1]): 1

SMILES: Cc1c2c(c(C)n1-c1ccc(Cl)cc1)C(C)(C(N)=O)CC2(C)C (stereo unspecified)
pH (Rattus norvegicus [1]): 1.2

SMILES: CN/C(=N\CCSCc1nc[nH]c1C)NC#N [CIMETIDINE]
pH (Rattus norvegicus [1]): 2.1

SMILES: Cc1c2c(c(C)n1C1CC1)C(C)(C(N)=O)CC2(C)C (stereo unspecified)
pH (Rattus norvegicus [1]): 3.7

SMILES: CCn1c(C)c2c(c1C)C(C)(C(N)=O)CC2(C)C (stereo unspecified)
pH (Rattus norvegicus [1]): 4.8

SMILES: Cc1c2c(c(C)n1C)C(C)(C(N)=O)CC2(C)C (stereo unspecified)
pH (Rattus norvegicus [1]): 4.2

SMILES: Cc1c2c(c(C)n1Cc1ccccc1)C(C)(C(N)=O)CC2(C)C (stereo unspecified)
pH (Rattus norvegicus [1]): 1

SMILES: CCCCn1c(C)c2c(c1C)C(C)(C(N)=O)CC2(C)C (stereo unspecified)
pH (Rattus norvegicus [1]): 2.5

SMILES: Cc1cccc(-n2c(C)c3c(c2C)C(C)(C(N)=O)CC3(C)C)c1 (stereo unspecified)
pH (Rattus norvegicus [1]): 1.2

SMILES: Cc1c2c(c(C)n1-c1ccccc1Cl)C(C)(C(N)=O)CC2(C)C (stereo unspecified)
pH (Rattus norvegicus [1]): 1.1

SMILES: Cc1[nH]c(C)c2c1C(C)(C)CC2(C)C(N)=O (stereo unspecified)
pH (Rattus norvegicus [1]): 1.4

SMILES: Cc1c2c(c(C)n1C1CCC1)C(C)(C(N)=O)CC2(C)C (stereo unspecified)
pH (Rattus norvegicus [1]): 2.2

SMILES: Cc1c2c(c(C)n1CC1CC1)C(C)(C(N)=O)CC2(C)C (stereo unspecified)
pH (Rattus norvegicus [1]): 5.1

SMILES: CCCn1c(C)c2c(c1C)C(C)(C(N)=O)CC2(C)C (stereo unspecified)
pH (Rattus norvegicus [1]): 5.3

SMILES: Cc1c2c(c(C)n1C(C)C)C(C)(C(N)=O)CC2(C)C (stereo unspecified)
pH (Rattus norvegicus [1]): 1.8

SMILES: Cc1ccc(-n2c(C)c3c(c2C)C(C)(C(N)=O)CC3(C)C)cc1 (stereo unspecified)
pH (Rattus norvegicus [1]): 1.1

inhibition [20]: Active
SMILES: Cc1c2c(c(C)n1-c1ccccc1)C(C)(C(N)=O)CC2(C)C (stereo unspecified)
inhibition in vivo at 3.1 mg/kg (Canis familiaris [2]): 84% | pH (Rattus norvegicus [3]): 6.2 | pH (Rattus norvegicus [4]): 1.34 | Activity (Rattus norvegicus [5]): 1.66 mL | pH (Rattus norvegicus [6]): 1.83 | pH (Canis familiaris [7]): 1.2 | inhibition (Canis familiaris [8]): Dose-dependent effect | inhibition (Rattus norvegicus [9]): Dose-dependent effect | Activity (Rattus norvegicus [10]): 2.16 mL | inhibition in vivo at 25 mg/kg (Rattus norvegicus [11]): 52% | pH (Canis familiaris [12]): 6.7 | inhibition in vivo at 12.5 mg/kg (Rattus norvegicus [13]): 41% | Activity (Canis familiaris [14]): 2 mL | pH (Canis familiaris [15]): 1.8 | inhibition in vivo at 50 mg/kg (Rattus norvegicus [16]): 75% | inhibition in vivo at 12.5 mg/kg (Canis familiaris [17]): 88% | pH (Canis familiaris [18]): 4.7 | Activity (Canis familiaris [19]): 3.8 mL | Activity (Heart): inactive | inhibition (Rattus norvegicus [21]): Dose-dependent effect | Activity (Rattus norvegicus [22]): 1.19 mL | Activity (Mus musculus): inactive | pH (Rattus norvegicus [23]): 3.28 | Activity (Canis familiaris [24]): 11.9 mL | inhibition in vivo at 25 mg/kg (Canis familiaris [25]): 93% | Activity (Canis familiaris [26]): Dose-dependent effect | inhibition (Canis familiaris [27]): Dose-dependent effect | inhibition in vivo at 6.2 mg/kg (Canis familiaris [28]): 95% | inhibition in vivo at 100 mg/kg (Rattus norvegicus [29]): 100% | Activity (Trachea): inactive | Activity (Rattus norvegicus [30]): Dose-dependent effect | Activity (Canis familiaris [31]): 4.8 mL | inhibition in vivo at 1.6 mg/kg (Canis familiaris [32]): 49% | pH (Canis familiaris [33]): 3.9 | Activity (Canis familiaris [34]): 2.4 mL | Activity (Rattus norvegicus [35]): 2.66 mL

SMILES: Cc1c2c(c(C)n1-c1cccc(Cl)c1)C(C)(C(N)=O)CC2(C)C (stereo unspecified)
pH (Rattus norvegicus [1]): 1.1

Reference: ChEMBL document CHEMBL3244175, “Experimental antiulcer drugs. 2. 2-Substituted 2,4,5,6-tetrahydro-1,3,4,6,6-pentamethylcyclopenta[c]pyrrole-4-carboxamides” (1977)
